# Rows were chosen to be rich in hits. Some 5.8% of all compounds tested hit in one or more screens of this group.
# Tcruzi prolif: inhibitors of T. cruzi proliferation; inhibition, % at 8.34 µM; 77,000 compounds, 5.9% hits; T. cruzi beta-gal in NIH3T3, GalScreen luminescence, 90 h; AID 624255;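 active = mean inhibition above about 93%, with at least 55% of replicates each passing it, limit read from the data, passing the limit was not always enough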
# KDM4C inh: KDM4C (human) demethylase inhibition; Q9H3R0; GST-KDM4C 2-372, H3K9me3 peptide, LANCE TR-FRET; inhibition, % at 12.5 µM; 96,000 compounds, 0.15% hits;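 active = mean replicate inhibition above about 25%, with at least 55% of replicates also reaching it, limit read from the data, passing the limit was not always enough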
#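 Test system: N-terminal GST-fused human GASC-1 (KDM4C) fragment, residues 2-372; quantity: GASC-1 enzyme at 10 nM final in reaction; dosing: single dose; schedule: 30 min demethylation and 1 h detection at room temperature; signal: LANCE TR-FRET, excitation 340 nm, emissions 618 and 671 nm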
# IDH1 mut inh: inhibitors of human IDH1 R132H; O75874; 70,000 compounds, 0.18% hits; IDH1 R132H reductase, diaphorase/resazurin fluorescence, 60 min; AID 624101; inhibition, % at 10 µM; in the data active = inhibition above about 34%;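 note: 0% = DMSO and 100% = no enzyme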
# Target sequence (O75874 whole entry R132H): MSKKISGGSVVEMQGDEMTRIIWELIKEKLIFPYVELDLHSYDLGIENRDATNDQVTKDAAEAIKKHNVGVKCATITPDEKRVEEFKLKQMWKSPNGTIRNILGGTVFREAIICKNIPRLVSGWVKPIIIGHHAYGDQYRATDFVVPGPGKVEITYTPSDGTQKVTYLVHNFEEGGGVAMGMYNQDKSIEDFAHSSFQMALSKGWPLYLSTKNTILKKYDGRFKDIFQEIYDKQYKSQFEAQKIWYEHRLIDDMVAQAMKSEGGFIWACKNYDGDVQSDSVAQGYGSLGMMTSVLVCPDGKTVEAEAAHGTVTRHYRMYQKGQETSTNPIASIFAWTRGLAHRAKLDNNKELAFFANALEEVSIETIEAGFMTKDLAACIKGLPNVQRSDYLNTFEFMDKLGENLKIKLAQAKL
# Pf Dd2 growth: P. falciparum Dd2 growth inhibition; AID 1159554; SYBR Green, 72 h; stronger effect = lower value; activity change, % at 10 µM; 94,000 compounds, 2.3% hits; in the data active = activity change below about -80%
# * hit, by the source's call; ? = inconclusive; . = no result given; ! = not active in a repeat.
SMILES,Tcruzi prolif,KDM4C inh,IDH1 mut inh,Pf Dd2 growth
COc1ccc2c3c([nH]c2c1)[C@H](CO)N(Cc1ccccc1F)CC31CN(C(=O)C2CCC2)C1,.,23,.,-93*
C[C@@H]1CCCCO[C@@H](CN(C)C(=O)Nc2ccc(F)cc2)[C@H](C)CN([C@H](C)CO)C(=O)c2cc(NC(=O)Nc3ccccc3)ccc2O1,112*,1,.,-22
Cc1ccc(S(=O)(=O)Nc2ccc3c(c2)CC(=O)N([C@H](C)CO)C[C@H](C)[C@@H](CN(C)Cc2ccc(C(=O)Nc4ccccc4N)cc2)O3)cc1,.,-1,-3,-85*
COc1ccc(CN(C)C[C@H]2OCCCC[C@H](C)Oc3ccc(NS(=O)(=O)c4ccc(OC)cc4)cc3C(=O)N([C@@H](C)CO)C[C@H]2C)cc1,.,1,-1,-83*
C[C@@H]1CCCCO[C@H](CN(C)C)[C@H](C)CN([C@@H](C)CO)C(=O)c2cc(NC(=O)Nc3cccc4ccccc34)ccc2O1,74,-1,-5,-37
Cc1cc(C(=O)NN2C3CSC2CS3)no1,.,.,1,.
Cc1ccc(S(=O)(=O)N(C)C[C@H]2OCCCC[C@H](C)Oc3ccc(NC(=O)C4CCCCC4)cc3C(=O)N([C@H](C)CO)C[C@H]2C)cc1,49,-2,0,-85*
COc1cccc(C#Cc2cnc3c(c2)C(=O)N([C@@H](C)CO)C[C@H](C)[C@H](CN(C)C(=O)C2CCCCC2)O3)c1,70,-1,.,-83*
Cc1ccc(S(=O)(=O)N(C)C[C@@H]2OCCCC[C@@H](C)Oc3ccc(NS(=O)(=O)c4cccs4)cc3C(=O)N([C@H](C)CO)C[C@H]2C)cc1,59,1,0,-58
CCCC#Cc1ccc2c(c1)O[C@H](CN(C)Cc1ccccn1)[C@H](C)CN([C@@H](C)CO)S2(=O)=O,59,2,-3,.
Cc1ccc(S(=O)(=O)N(C)C[C@@H]2OCCCC[C@@H](C)Oc3ccc(NC(=O)Nc4ccc(F)cc4)cc3C(=O)N([C@@H](C)CO)C[C@H]2C)cc1,.,1,2,-59
C[C@H](CO)N1C[C@H](C)[C@H](CN(C)S(=O)(=O)c2ccc(Cl)cc2)OCc2ccccc2-c2c(n(C)c3ccccc23)C1=O,.,.,.,-94*
COc1ccc(C#Cc2ccc3c(c2)O[C@@H](CN(C)C(=O)Nc2cccc(OC)c2)[C@H](C)CN([C@@H](C)CO)S3(=O)=O)cc1,61,.,.,-88*
COCCNC(=O)C[C@@H]1C[C@H]2c3cc(N(C)C)ccc3O[C@H]2[C@H](CO)O1,.,39*,0,-16
O=C(Nc1ccccc1F)N1CCCCN2[C@H](C1)[C@H](c1ccc(C3=CCCC3)cc1)[C@@H]2CO,37,0,.,7
CC(C)NC(=O)N(C)C[C@H]1Oc2cc(C#Cc3cccc(F)c3)ccc2S(=O)(=O)N([C@H](C)CO)C[C@@H]1C,4,9,1,-43
COc1cccc(-c2ccc([C@H]3[C@H]4CN(S(=O)(=O)c5cccs5)CCCCN4[C@H]3CO)cc2)c1,75,-1,.,10
N#Cc1cccc(-c2ccc3c(c2)[C@H]2[C@H](CCN2C(=O)C2CCCCC2)[C@H](CO)N3)c1,79,-7,.,-12
C[C@@H]1CN([C@H](C)CO)C(=O)c2cc(NC(=O)Nc3ccc(F)cc3)ccc2O[C@@H](C)CCCCO[C@H]1CN(C)S(=O)(=O)c1cccs1,33,0,.,-72
COc1ccc2c3c([nH]c2c1)[C@H](CO)N(S(=O)(=O)c1ccc(C)cc1)CC31CN(Cc2ccccc2)C1,.,-1,.,-87*
C/C=C/c1ccc(C2[C@@H]3CN(C(=O)Nc4ccc(C(F)(F)F)cc4)C[C@H]2N3)cc1 (stereo partly specified),.,1,.,-82*!
COc1ccc2c3c(n(C)c2c1)[C@@H](CO)N(C(=O)C1CC1)CC31CN(C(=O)Nc2cccc(F)c2)C1,.,-2,.,-88*
NCCCN(Cc1ccco1)C1CCCC1,.,.,1,.
C[C@@H]1CN([C@@H](C)CO)S(=O)(=O)c2ccc(-c3ccccc3)cc2O[C@H]1CN(C)Cc1cccnc1,103*,0,66*,-62
CCC(=O)N1CC2(CCN(C(=O)Nc3ccc(F)cc3)CC2)c2c([nH]c3cc(OC)ccc23)[C@H]1CO,.,0,.,-84*
SMILES,Tcruzi prolif,KDM4C inh,IDH1 mut inh,Pf Dd2 growth
C[C@H](CO)N1C[C@H](C)[C@@H](CN(C)C(=O)C2CC2)Oc2cc(C#Cc3ccccc3)ccc2S1(=O)=O,51,0,1,-64
Cc1c(Cl)cccc1N(CC(=O)Nc1cc(Cl)cc(Cl)c1)S(C)(=O)=O,.,.,0,.
C[C@@H]1CN([C@@H](C)CO)C(=O)c2cc(NC(=O)Nc3cccc4ccccc34)ccc2O[C@@H](C)CCCCO[C@@H]1CN(C)S(=O)(=O)c1cccs1,-8,0,1,-90*
C[C@H](CO)N1C[C@H](C)[C@H](CN(C)Cc2ccccn2)Oc2cc(Br)ccc2S1(=O)=O,-9,3,-2,-1
COCC(=O)N(C)C[C@@H]1Oc2cc(C#Cc3ccccc3)ccc2S(=O)(=O)N([C@H](C)CO)C[C@@H]1C,16,-1,-4,-82*
CO[C@@H](CN(C)S(=O)(=O)c1ccc(Cl)cc1)[C@@H](C)CN([C@@H](C)CO)S(=O)(=O)c1cccc(Cl)c1,85,-2,0,3
C[C@H](CO)N1C[C@H](C)[C@@H](CN(C)Cc2ccccc2)Oc2cc(C3=CCCC3)ccc2S1(=O)=O,93,-1,-4,-46
Cc1cc(OCC(=O)Nc2ccc3oc(-c4ccncc4)nc3c2)cc(C)c1Cl,.,.,0,.
O=C(C1CCCC1)N1CC[C@@H]2[C@H]1c1cc(-c3cccc(F)c3)ccc1N[C@@H]2CO,.,12,.,-82*
COc1ccc(NC(=O)Nc2ccc3c(c2)C(=O)N([C@@H](C)CO)C[C@H](C)[C@H](CN(C)CC2CCCCC2)OCCCC[C@H](C)O3)cc1,68,-1,1,-84*
Cc1noc(C)c1S(=O)(=O)Nc1ccc2c(c1)C(=O)N([C@H](C)CO)C[C@@H](C)[C@@H](CN(C)S(=O)(=O)c1ccc(Cl)cc1)OCCCC[C@H](C)O2,82,-1,2,-88*
CNc1nc(NC(C)C)nc(Oc2ccc(=O)[nH]n2)n1,.,.,0,.
CN1C(=O)c2cc(NC(=O)C3CC3)ccc2OC[C@@H]2O[C@@H](CC(=O)NCCN3CCCC3)CC[C@H]21,28,1,.,-18
COc1ccccc1C(=O)Nc1ccc2c(c1)OC[C@H](C)NC[C@@H](C)[C@@H](OC)CN(C)C2=O,-55,68*,?,9
COc1cccc(-c2ccc3c(c2)[C@@H]2[C@@H](CCN2C(=O)C2CCC2)[C@@H](CO)N3)c1,19,-1,.,-33

# Bioassay records deposited in PubChem BioAssay by Broad Institute.
